Data from the EternaBench riboswitch data.

Tested on: MS2 coat protein
Test: apparent Kd, MS2 coat protein; higher = weaker binding; RNA-MaP array; FMN 200 µM where present
Summary of the method: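 Stalled E. coli RNA polymerase produced the designs on Illumina sequencing-chip clusters. SNAP-549-labelled MS2 coat protein was added from 0.7 or 1.5 nM, doubling to 3 µM, without and then with constant ligand, in 100 mM Tris-HCl pH 7.5, 80 mM KCl, 4 mM MgCl2, BSA, DTT, yeast tRNA and Tween-20. The apparent Kd is the median of filtered per-cluster fits of green signal normalised to red-channel RNA signal and control-cluster median Fmax.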

[1] = designed as: ON switch for flavin mononucleotide, no ligand
[2] = ligand present: flavin mononucleotide, designed as: ON switch for flavin mononucleotide
[3] = designed as: OFF switch for flavin mononucleotide, no ligand
[4] = ligand present: flavin mononucleotide, designed as: OFF switch for flavin mononucleotide

| Sequence | apparent Kd [1] [nM] | apparent Kd [2] [nM] | apparent Kd [3] [nM] | apparent Kd [4] [nM] |
| --- | --- | --- | --- | --- |
| AACAGACAUGAGGAUCACCCAUGUAGAAUUAUGGGAGGAUAUACAAAGACGAGAGUCAGAGUAGAAGGCCUAGGAC | 46.5 | 29.9 |  |  |
| GACAUGGGCUAGAAGGCCUAUCUAUUUAAGUACGAUUUAGAACAGCAUAGGAGGAUAUGGCUAACAUGAGGAUCACCCAUGUUC | 170 | 39.2 |  |  |
| AGCUAGUCAGGAUAUACGCAAACGAACGAAGCAGUGAAGGGACAUGAGGAUCACCCAUGUAGAAGGGACUAGCA |  |  | 24.5 | 140 |
| UGUUGUAUUACAGGAUAUCUAAUAUUUUUAUUUAGAGAAGGGUAUUCACAUGAGGAUCACCCAUGUAUAUACGAGGAAGUUGUG | 34.3 | 38.1 |  |  |
| GUGGACGUCGUAGGAUAUGUAGGAUAUUCCUACAUGAGGAUCACCCAUGUUGAAAUGGAAGAAGGACAGAAGGACGAUGUCCAG | 58.5 | 12.7 |  |  |
| AUAAUUUUAUAUAUCUUAUUUAUCAGAAGGCAUAACAUGAGGAUCACCCAUGUAUAUUAUUGUUAUGAGGAUAUGAUUUAGUUA |  |  | 10.1 | 58.3 |
| GCCAUCACAUGAGGAUAUGCUCCCGUUUCGGGAGCAGAAGGCGUGUCAUAAGACAUGAGGAUCACCCAUGUAGUUAAGAUGGCA | 399 | 12.7 |  |  |
| UUGGACGUCGUAGGAUAUGUAGGAUAUUCCUACAUGAGGAUCACCCAUGUUGACAUGGAAGAAGGACAGAAGGACUAUGUCCAU | 195 | 8.53 |  |  |
| ACUGACAUGAGGAUCACCCAUGUCUUGAAUAGGUCAAAUUCACAGGAUAUGCACGCGGACAGAGUGCAGAAGGGUGAUGCAAUG | 44 | 11.8 |  |  |
| CGACAAGUCGUAGGAUAUGGUGAUGUACAUGAGGAUCACCCAUGUCCGUCUUCUCUCACAAGAUGCCAGAAGGGCGACUUCCGG | 676 | 404 |  |  |
| GUUUUCGCAUGAGGAUAUGCUCGCAUUUCAAGAGCAGAAGGUAUGUCUAUAGACAUGAGGAUCACCCAUGUAUCUAACUUUGAA | 352 | 65 |  |  |
| UGAGCCUCGUGAGGAUAUACAUGAGGAUCACCCAUGUAAUAAAGUGAACGGAGGAAACUCCGAAUGUAGAAGGUACGAGGCUCA |  |  | 10.1 | 44.2 |
| CUGGUGUCAGGAUAUGCAUAGCAGUGACCGAAACCCGGUCAGCAGAAGGGACAUGAGGAUCACCCAUGUUAAUA |  |  | 23 | 64.1 |
| GAAUACCUAGGAUAUACAUGAGGAUCACCCAUGUCAGUAGACUCGGAAAAGUCUCUCAGUAGAAGGAGGACCAG |  |  | 35.2 | 79.3 |
| CCGGGACAUGAGGAUCACCCAUGUUUCGUUUGUAGUAAAACACAGGAUAUGAUGAAACAGGUUUCUCAGAAGGGUGUUCCGAAA | 81.3 | 55.3 |  |  |
| UUUUUUUUUAGAGGAUAUAUUGUGUGUUAUAUAAUAGAAGGCUAAACAUGUGACAUACACAUGAGGAUCACCCAUGUUUUGUUU | 31.6 | 27 |  |  |
| GGAUCGAGUGUGAGGAUAUGCUGGUCCUUGGAUCAGCAGAAGGCACAUGAGGAUCACCCAUGUGUUCCCGGUCC |  |  | 48.9 | 577 |
| CAUAUAGUUUGAGGAUAUUCAUGCACUGUAUACGGAGAAGGCAAACUAUCAUGUGGACAUGAGGAUCACCCAUGUAGUGACCAG | 54.2 | 41 |  |  |

| Sequence | apparent Kd [1] [nM] | apparent Kd [2] [nM] | apparent Kd [3] [nM] | apparent Kd [4] [nM] |
| --- | --- | --- | --- | --- |
| GCAGUACGCCUGGCAAUUUGCAAGCAGGAUAUCAGGCACCGUGAGACAUGAGGAUCACCCAUGUCUGAGAAGGGCUGGAGUUGC |  |  | 9.68 | 18.9 |
| CGCUAAGAGAACUAUUCGAGAAGACAUGAGGAUCACCCAUGUAGAAGGACAACGGAAUAAACGUUGUAGGAUAUACACUUAGCG |  |  | 9.36 | 8.97 |
| AGUGGCCGAGGAUAUACGGACGUGUCGCCGGGUGUCGUGGGACAUGAGGAUCACCCAUGUAGAAGGUGGUUGUU |  |  | 170 | 219 |
| AAAAAAAAAGUCGAGGAUAUCCACAUGGCUACAUGAGGAUCACCCAUGUGAAGAAAAGCACAUGAGGAGAAGGCGACAAAAAAAAA | 28.1 | 13.7 |  |  |
| UUAAAUCAUGUAGGAUAUGCAUGGCGAAGCUACGCAGAAGGACAUGAGGAUCACCCAUGUGCUAGCGUCUGGAUACAGAUGCAA |  |  | 48.5 | 258 |
| UGUCGGAGCAGAGGAUAUUACAUGAGGAUCACCCAUGUAUGAACCAAUAGCUGGAAACAGCAAUGUAAGAAGGUUGCUCCGACA |  |  | 7.29 | 46.7 |
| ACCAAUGCAGGAUAUACAUGAGGAUCACCCAUGUAUAACCUACAUAGAUGAUUAUUAUGUAGAAGGGUAUUGGA |  |  | 13.2 | 12.9 |
| UGGUACUAGGGAGGAUAUGGGAAGAUACAUGAGGAUCACCCAUGUUUAAGAAUGCCGAGAGGCAACUAGAAGGCCCUAGUACCA | 529 | 19.2 |  |  |
| AAUAACCAAGGAUAUACAUGAGGAUCACCCAUGUGGCGUCUGCGAGCUACAUCCCUUAGUAGAAGGUGGACCAG |  |  | 23.4 | 27 |
| CGUAUGUCAGGAUAUGCGUAUGCCAGUCAGGGCGAGUGGCAGCAGAAGGGACAUGAGGAUCACCCAUGUUCGGG |  |  | 60.8 | 51.3 |
| AAAAUACAUGAGGAUCACCCAUGUUAGGAUAUCCAAGGUCUAACCCUCAGGGUUAGACGGAGAAGGGAUGUGGU |  |  | 60.8 | 61.6 |
| CAGGAUAGAGGAUAUACAUAGAUACAGAUUCGUGUGAUCCUACAUGAGGAUCACCCAUGUAGAAGGCUAUCCUG |  |  | 213 | 15.9 |
| CAUUUACAUGAGGAUCACCCAUGUUCUGGCGGGUCAGGAUAUAGAUCGGAUGCGUUCUGUCUAGAAGGGACAUGUU | 72 | 35.6 |  |  |
| UGUGUGUGACAGGAUAUGCUGGUUGUGUGGCGGGUAGAAGGGUCUACAUGAGGAUCACCCAUGUGGCCGGUUGG |  |  | 22.8 | 21.5 |
| AGAACUGAUAGAGGAUAUGUUUUACAUGAGGAUCACCCAUGUGUACAAGGAUCAAUAUAUUAGUAACAGAAGGCUAUUAGUGAG |  |  | 13.2 | 19.5 |
| UCGUUUAUACAAGGAUAUCAAUUAUAGCUAAAUUCAACAUGAGGAUCACCCAUGUAACUAUGGAGUGAGAAGGUGUAAUGGCUU | 116 | 310 |  |  |
| AUACCUUAUGAGAAGGCGAUUAUGAAACAUGAUCGAGGAUAUCAUGUAAACAUGAGGAUCACCCAUGUAUGGGUAUUAUGGUAC | 50 | 11.6 |  |  |
| UGUCCAUAGCAGAAGGACAUGAAUAAUCAUGAAAACAUGAGGAUCACCCAUGUAGGAUAUGCUAUGGACUAAGAGCGAAAGCUC |  |  | 28.6 | 430 |
